Test results taken from PMC3382646 (Journal of Computer-Aided Molecular Design, 2011).

Target: T1, Bovine pancreatic trypsin (Bos taurus, UniProt P00760)
T1 sequence (P00760 24-246): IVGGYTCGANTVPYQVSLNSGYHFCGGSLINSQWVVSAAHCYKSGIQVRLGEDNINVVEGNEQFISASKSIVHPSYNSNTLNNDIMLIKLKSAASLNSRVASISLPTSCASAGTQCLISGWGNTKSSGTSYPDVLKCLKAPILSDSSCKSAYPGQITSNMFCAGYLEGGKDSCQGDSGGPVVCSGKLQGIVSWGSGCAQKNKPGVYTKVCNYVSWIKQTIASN
Experiment: X-ray crystallography of fragments soaked into trypsin crystals
Conditions: two-step soak, 24-48 h each, crystals in P212121, pH 5.8
Summary of the method: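 Crystals soaked in DMSO-derived fragment/cryoprotectant mix, then transferred to fresh mix. At least two crystals per soak, liquid-nitrogen cooled; synchrotron, 181 × 1° frames, 1–3 s. Automated processing, ligand placed in active-site density, manual rebuilding.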

Soaked fragment density: Yes
SMILES: NCc1cccc(N2CCCC2)c1 [CC 38513]
